Results reported in ChEMBL document CHEMBL2176877, “Inhibition of NF-κB-dependent cytokine and inducible nitric oxide synthesis by the macrocyclic ellagitannin oenothein B in TLR-stimulated RAW 264.7 macrophages” (J Nat Prod, 2012).
Each block holds one molecule with its values, some of them ahead of it. Calls of active or inactive are those of the source. No cut-off for these calls is given here.

Experiments:
[1] = molecular target: T1, Nitric oxide synthase, inducible (Mus musculus) (UniProt P29477); assay: Inhibition of iNOS in mouse RAW264.7 cells at 50 ug/ml; assay type: cell-based
T1 sequence (whole entry): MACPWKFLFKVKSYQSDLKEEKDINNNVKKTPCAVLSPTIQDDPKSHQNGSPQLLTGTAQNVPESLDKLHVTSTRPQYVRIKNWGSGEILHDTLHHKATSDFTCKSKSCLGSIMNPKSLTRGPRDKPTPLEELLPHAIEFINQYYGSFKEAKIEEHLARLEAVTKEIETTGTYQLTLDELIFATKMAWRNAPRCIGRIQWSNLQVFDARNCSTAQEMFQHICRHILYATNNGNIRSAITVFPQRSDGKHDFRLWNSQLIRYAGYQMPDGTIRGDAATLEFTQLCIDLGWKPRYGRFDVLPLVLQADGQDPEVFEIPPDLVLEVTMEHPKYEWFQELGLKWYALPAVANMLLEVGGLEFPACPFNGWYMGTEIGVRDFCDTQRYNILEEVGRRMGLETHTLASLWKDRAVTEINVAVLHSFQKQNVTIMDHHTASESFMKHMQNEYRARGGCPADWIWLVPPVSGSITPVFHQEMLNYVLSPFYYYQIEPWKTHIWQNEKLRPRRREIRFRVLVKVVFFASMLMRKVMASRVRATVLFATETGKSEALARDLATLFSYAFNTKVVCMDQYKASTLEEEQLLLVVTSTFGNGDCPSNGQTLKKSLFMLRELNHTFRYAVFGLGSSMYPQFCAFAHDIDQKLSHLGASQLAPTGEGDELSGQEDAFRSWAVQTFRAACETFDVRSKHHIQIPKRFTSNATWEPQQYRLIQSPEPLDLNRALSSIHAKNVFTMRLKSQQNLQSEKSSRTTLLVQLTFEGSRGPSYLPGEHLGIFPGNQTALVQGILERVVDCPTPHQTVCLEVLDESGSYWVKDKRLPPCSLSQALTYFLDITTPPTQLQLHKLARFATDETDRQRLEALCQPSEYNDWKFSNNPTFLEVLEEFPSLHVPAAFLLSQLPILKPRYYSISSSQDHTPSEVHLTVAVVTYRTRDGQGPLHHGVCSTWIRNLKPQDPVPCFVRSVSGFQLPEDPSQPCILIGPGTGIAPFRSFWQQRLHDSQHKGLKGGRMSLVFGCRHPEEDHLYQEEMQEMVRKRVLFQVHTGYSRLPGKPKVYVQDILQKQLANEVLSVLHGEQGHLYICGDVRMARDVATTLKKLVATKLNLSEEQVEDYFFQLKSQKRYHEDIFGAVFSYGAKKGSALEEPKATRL

[2] = molecular target: T1, Nitric oxide synthase, inducible (Mus musculus); conditions: RAW264.7, 300 uM
RAW264.7 [3] = assay: Inhibition of LPS-induced NO production in mouse RAW264.7 cells assessed as reduction in nitrite level within 24 hrs by Griess reagent method; assay type: functional, cell-based; conditions: for IC50: RAW264.7, 24 h
RAW264.7 [4] = assay: Reduction of TNFalpha mRNA expression in LPS-stimulated mouse RAW264.7 cells by RT-PCR analysis; assay type: functional, cell-based
How it was run: (§1)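 IL-1beta, IL-6 and TNF-alpha mRNA from RAW 264.7 cells quantified by real-time RT-PCR using intron- or exon−exon boundary spanning primers. Results given as mean normalized expression; IL-6 and TNF-alpha levels normalized to 1000 copies of beta-actin.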

RAW264.7 [5] = assay: Inhibition of LPS-induced NO production in mouse RAW264.7 cells assessed as reduction in nitrite level at 60 ug/ml after 24 hrs by Griess reagent method; assay type: functional; conditions: RAW264.7, 24 h
[6] = molecular target: T2, Nuclear factor NF-kappa-B p105 subunit (Mus musculus) (UniProt P25799); assay: Inhibition of binding of NFkappa-B p50 subunit to biotinylated consensus sequence in nuclear extract of LPS-stimulated mouse RAW264.7 cells after 1 hr by; assay type: cell-based
T2 sequence (whole entry): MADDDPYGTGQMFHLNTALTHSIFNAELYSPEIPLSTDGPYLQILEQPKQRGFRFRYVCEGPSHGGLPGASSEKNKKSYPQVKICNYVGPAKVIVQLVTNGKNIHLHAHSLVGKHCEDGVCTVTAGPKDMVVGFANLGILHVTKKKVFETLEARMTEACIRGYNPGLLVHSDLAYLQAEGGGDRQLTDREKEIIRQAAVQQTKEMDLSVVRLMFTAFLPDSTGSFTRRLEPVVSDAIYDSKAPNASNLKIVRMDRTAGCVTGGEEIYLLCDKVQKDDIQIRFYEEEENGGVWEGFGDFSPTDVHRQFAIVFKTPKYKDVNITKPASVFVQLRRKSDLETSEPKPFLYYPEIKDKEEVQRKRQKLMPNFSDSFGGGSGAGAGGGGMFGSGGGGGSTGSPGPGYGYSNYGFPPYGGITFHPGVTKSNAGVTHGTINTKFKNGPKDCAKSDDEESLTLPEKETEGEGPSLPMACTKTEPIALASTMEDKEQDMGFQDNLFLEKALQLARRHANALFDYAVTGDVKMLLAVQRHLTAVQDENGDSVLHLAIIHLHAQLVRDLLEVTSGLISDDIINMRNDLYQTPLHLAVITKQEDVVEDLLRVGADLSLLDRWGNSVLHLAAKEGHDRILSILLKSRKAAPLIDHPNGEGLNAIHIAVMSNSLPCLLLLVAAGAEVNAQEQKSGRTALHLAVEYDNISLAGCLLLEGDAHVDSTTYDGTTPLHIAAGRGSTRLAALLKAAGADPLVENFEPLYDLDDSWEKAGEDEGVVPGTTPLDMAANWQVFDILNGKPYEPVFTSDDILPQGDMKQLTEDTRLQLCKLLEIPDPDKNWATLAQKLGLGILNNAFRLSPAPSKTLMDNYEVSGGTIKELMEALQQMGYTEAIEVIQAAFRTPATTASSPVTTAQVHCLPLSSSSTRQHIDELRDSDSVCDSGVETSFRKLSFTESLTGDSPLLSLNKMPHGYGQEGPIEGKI
How it was run: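 RAW 264.7 cells (1 × 10^6) seeded in six-well plates, with LPS and compound added together for 1 h. Nuclear extracts prepared and binding of NF-κB p50 to a biotinylated consensus sequence read as relative light units.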

RAW264.7 [7] = assay: Inhibition of LPS-induced NO production in mouse RAW264.7 cells assessed as reduction in nitrite level at 20 ug/ml after 24 hrs by Griess reagent method; assay type: functional; conditions: RAW264.7, 24 h
RAW264.7 [8] = assay: Cytotoxicity against mouse RAW264.7 cells assessed as reduction in membrane integrity by MTT assay; assay type: cell-based; conditions: in the assay text read “trypan blue exclusion assay” for “MTT assay”
How it was run: (§2)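 RAW 264.7 cells exposed to compound at 20−60 μg/mL over the course of the experimental procedures. Viability checked by trypan blue exclusion (membrane integrity) and by MTT test (cellular metabolism/mitochondrial respiration).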

[9] = molecular target: T1, Nitric oxide synthase, inducible (Mus musculus); assay: Inhibition of iNOS in mouse RAW264.7 cells at 60 ug/ml; assay type: cell-based
How it was run: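 Cytosolic iNOS enzymatic activity assayed with compound at 60 μg/mL final concentration, compared with incubations lacking compound. L-NAME (300 μM) and W1400 (50 μg/mL) served as reference inhibitors.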

RAW264.7 [10] = assay: Inhibition of LPS-induced NO production in mouse RAW264.7 cells assessed as reduction in nitrite level after 24 hrs by Griess reagent method in presence of TLR4 agonist Kdo2
RAW264.7 [11] = assay: Inhibition of LPS-induced NO production in mouse RAW264.7 cells assessed as reduction in nitrite level after 24 hrs by Griess reagent method in presence of TLR2 agonist pam2CSK4; assay type: functional, cell-based
RAW264.7 [12] = assay: Inhibition of LPS-induced NO production in mouse RAW264.7 cells assessed as reduction in nitrite level after 48 hrs by Griess reagent method in presence of TLR2 agonist pam2CSK4; assay type: functional, cell-based
How it was run: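 Cells stimulated through TLR2 with Pam2CSK4 (500 ng/mL) and incubated with compound at 30−60 μg/mL for 48 h. Nitrite read-out by Griess reaction.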

RAW264.7 [13] = assay: Reduction of IL-1beta mRNA expression in LPS-stimulated mouse RAW264.7 cells by RT-PCR analysis; assay type: functional, cell-based; how it was run: as §1
RAW264.7 [14] = assay: Inhibition of LPS-induced NO production in mouse RAW264.7 cells assessed as reduction in nitrite level after 24 hrs by Griess reagent method in presence of IFN-gamma; assay type: functional, cell-based
How it was run: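 Stimulation of the JAK-STAT pathway in RAW 264.7 cells with interferon-gamma at 100 U/mL in the presence of compound. Inducible NO synthesis measured as medium nitrite by Griess reaction.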

RAW264.7 [15] = assay: Reduction of IL-6 mRNA expression in LPS-stimulated mouse RAW264.7 cells by RT-PCR analysis; assay type: functional, cell-based; how it was run: as §1
RAW264.7 [16] = assay: Cytotoxicity against mouse RAW264.7 cells assessed as reduction in cellular metabolism by MTT assay; assay type: ADME, cell-based; how it was run: as §2
RAW264.7 [17] = assay: Reduction of iNOS mRNA expression in LPS-stimulated mouse RAW264.7 cells after 24 hrs by RT-PCR analysis; assay type: functional, cell-based
How it was run: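 LPS-stimulated macrophages given compound at 20−60 μg/mL for 24 h. iNOS mRNA (775 bp) measured by semiquantitative competitive RT-PCR against beta-actin mRNA (513 bp). One representative of three experiments.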

RAW264.7 [18] = assay: Inhibition of LPS-induced NO production in mouse RAW264.7 cells assessed as reduction in nitrite level after 24 hrs by Griess reagent method in presence of TLR4 agonist Kdo2; assay type: functional, cell-based
How it was run: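 TLR4 activation of RAW 264.7 cells with Kdo2-lipid A at 500 ng/mL, together with compound at 30−60 μg/mL for 24 h. Nitrite in the culture medium determined by Griess reaction.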

RAW264.7 [19] = assay: Cytotoxicity against mouse RAW264.7 cells assessed as reduction in mitochondrial respiration by MTT assay; assay type: cell-based; how it was run: as §2
RAW264.7 [20] = assay: Reduction of iNOS expression in LPS-stimulated mouse RAW264.7 cells after 24 hrs by Western blot analysis; assay type: functional, cell-based
How it was run: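 Cells treated with LPS and compound at 10−60 μg/mL for 24 h. Lysates immunoblotted with rabbit polyclonal anti-iNOS, detecting a 130 kD band matched to purified iNOS. Beta-actin (43 kD) used as loading control.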

RAW264.7 [21] = assay: Cytotoxicity against LPS-stimulated mouse RAW264.7 cells assessed as decrease in total mRNA transcription after 24 hrs by RT-PCR analysis; assay type: cell-based; conditions: raw264.7, 24 h
How it was run: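 LPS-stimulated RAW 264.7 macrophages co-incubated with test compound at 20−60 μg/mL for 24 h. iNOS mRNA (775 bp) and beta-actin mRNA (513 bp) analysed by semiquantitative competitive RT-PCR, with actin mRNA used to judge any generalized fall in transcription. One representative of three experiments.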

RAW264.7 [22] = assay: Inhibition of LPS-induced NO production in mouse RAW264.7 cells assessed as reduction in nitrite level at 30 ug/ml after 24 hrs by Griess reagent method; assay type: functional; conditions: RAW264.7, 24 h
[23] = molecular target: Transcription factor p65 (Mus musculus) (UniProt Q04207); assay: Inhibition of NFkappa-B p65 subunit nuclear translocation in LPS-stimulated mouse RAW264.7 cells preincubated for 30mins before LPS treatment by Western blot analysis; assay type: cell-based
How it was run: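 Macrophages pre-incubated with compound at 20−60 μg/mL for 30 min, then stimulated with LPS for 20 min. Nuclear extracts immunoblotted against NF-κB p65, detected as a 65 kD band.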

Chain of Transcription factor p65 (Mus musculus) (Q04207 whole entry): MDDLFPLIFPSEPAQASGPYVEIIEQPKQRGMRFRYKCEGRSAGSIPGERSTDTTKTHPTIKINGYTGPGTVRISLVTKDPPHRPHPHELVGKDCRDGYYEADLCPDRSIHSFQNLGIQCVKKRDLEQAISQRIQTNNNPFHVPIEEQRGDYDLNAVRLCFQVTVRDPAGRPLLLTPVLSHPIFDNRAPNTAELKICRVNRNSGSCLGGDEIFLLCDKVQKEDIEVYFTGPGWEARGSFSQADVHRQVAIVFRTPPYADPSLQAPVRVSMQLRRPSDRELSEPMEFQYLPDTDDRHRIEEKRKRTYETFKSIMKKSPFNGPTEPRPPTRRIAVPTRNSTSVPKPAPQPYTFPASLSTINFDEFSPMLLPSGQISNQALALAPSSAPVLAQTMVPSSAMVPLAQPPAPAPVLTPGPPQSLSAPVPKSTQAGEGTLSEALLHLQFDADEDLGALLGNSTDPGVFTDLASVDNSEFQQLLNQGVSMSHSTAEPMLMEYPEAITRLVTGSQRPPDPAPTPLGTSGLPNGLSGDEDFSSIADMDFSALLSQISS

inhibition [1]: > 70%
Compound: CC(=N)NCc1cccc(CN)c1

Compound: COC(=O)[C@@H](N)CCCNC(=N)N[N+](=O)[O-]
inhibition [2]: > 70%

Compound: O=C(O)c1cc(O)c(O)c(O)c1 [GALLIC ACID]
IC50 (RAW264.7 [3]): 632 µM

inhibition [6]: Active | inhibition [9]: inactive | IC50 (RAW264.7 [3]): 17.7 µM | inhibition [23]: Dose-dependent effect
Compound: O=C(O[C@H]1[C@@H]2OC(=O)c3cc(O)c(O)c(O)c3-c3c4cc(c(O)c3O)Oc3c(cc(O)c(O)c3O)C(=O)O[C@H]3C(O)O[C@@H]5COC(=O)c6cc(O)c(O)c(O)c6-c6c(cc(c(O)c6O)Oc6c(cc(O)c(O)c6O)C(=O)O[C@H]1C(O)O[C@@H]2COC4=O)C(=O)O[C@H]5[C@@H]3OC(=O)c1cc(O)c(O)c(O)c1)c1cc(O)c(O)c(O)c1 (stereo not given in full) [OENOTHEIN B]
Activity (RAW264.7 [4]): Active | inhibition at 60 µg/mL (RAW264.7 [5]): 87.9% | inhibition at 20 µg/mL (RAW264.7 [7]): 34.8% | Activity (RAW264.7 [8]): Non-toxic | inhibition (RAW264.7 [10]): Dose-dependent effect | inhibition (RAW264.7 [11]): Dose-dependent effect | inhibition (RAW264.7 [12]): Dose-dependent effect | inhibition (RAW264.7 [3]): Dose-dependent effect | Activity (RAW264.7 [13]): Active | inhibition (RAW264.7 [14]): inactive | Activity (RAW264.7 [15]): Active | Activity (RAW264.7 [16]): Non-toxic | Activity (RAW264.7 [17]): Dose-dependent effect | inhibition (RAW264.7 [18]): Dose-dependent effect | Activity (RAW264.7 [19]): Non-toxic | Activity (RAW264.7 [20]): Dose-dependent effect | Activity (RAW264.7 [21]): Non-toxic | inhibition at 30 µg/mL (RAW264.7 [22]): 64.6%
